Consider seven compounds from ChEMBL document CHEMBL4359864, “The synthesis and in vitro biological evaluation of novel fluorinated tetrahydrobenzo[j]phenanthridine-7,12-diones against Mycobacterium tuberculosis” (Eur J Med Chem, 2019).

A word on the IC50: it is the point on the concentration scale where inhibition reaches its midpoint. A low value points to inhibition by little substance.

In the test the test system is Mycobacterium tuberculosis variant bovis BCG. Nature of the test: Antimycobacterial activity against Mycobacterium bovis BCG ATCC 35737 by resazurin dye based fluorimetric assay. It is filed as functional, organism-based. The method in brief: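 Resazurin microtiter method as for the bacterial panel. Mycobacteria grown in 7H9 with 10% OADC and 0.5% glycerol; for BCG, 0.05% Tween 80 replaced the glycerol. Cultures were sonicated and needle-passed to single cells. Incubation at 37°C, or 32°C for M. marinum. Fluorescence read at ex 550/em 590 nm; mean of triplicates.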

Structures are written as SMILES.

On to `COc1c(N2C[C@@H]3CCCN[C@@H]3C2)c(F)cc2c(=O)c(C(=O)O)cn(C3CC3)c12` [MOXIFLOXACIN], for which the IC50 was determined as 0.03 µM.
With `O=C1C2=C(C(=O)c3c1cnc1cc(C(F)(F)F)ccc31)C1CCC2C1` (configuration not stated) the figure was 15 µM.
`O=C1C2=C(C(=O)c3c1cnc1cc(F)ccc31)C1CCC2C1` (configuration not stated) returned an IC50 of 17.4 µM.
Next, `O=C1C2=C(C(=O)c3c1cnc1ccccc31)C1CCC2C1` (configuration not stated): 7.9 µM; `O=C1C2=C(C(=O)c3c1cnc1ccc(F)cc31)C1CCC2C1` (configuration not stated): 10.3 µM.
Next, `O=C1C2=C(C(=O)c3c1cnc1ccc(C(F)(F)F)cc31)C1CCC2C1` (configuration not stated): 12.5 µM; `O=C1C2=C(C(=O)c3c1cnc1c(F)cccc31)C1CCC2C1` (configuration not stated): 5.03 µM.
